ChEMBL document CHEMBL3414507, “Design, synthesis, biological evaluation and preliminary mechanism study of novel benzothiazole derivatives bearing indole-based moiety as potent antitumor agents” (Eur J Med Chem, 2015)
“And” between values parts separate entries of the source, which are not always exact repeats. Equal entries are not always repeated.

Columns and labels:
[1] = Cytotoxicity against human H460 cells after 72 hrs by MTT assay; type: functional, cell-based; settings: NCI-H460, 72 h
Summary of the method: (§1)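 MTT assay on HT29, H460, A549 and MDA-MB-231 cells with oncrasin-1 and PAC-1 as positive controls; IC50 from three independent experiments.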

A549 = experiment: Cytotoxicity against human A549 cells after 72 hrs by MTT assay; type: functional, cell-based; settings: A549, 72 h; summary of the method: as §1
MDA-MB-231 = experiment: Cytotoxicity against human MDA-MB-231 cells after 72 hrs by MTT assay; type: functional, cell-based; settings: MDA-MB-231, 72 h; summary of the method: as §1
Caspase-3 (Homo sapiens) = biological target: T1, Caspase-3 (Homo sapiens) (UniProt P42574); experiment: Activation of procaspase-3 (unknown origin) using Ac-DEVD-pNa as substrate at 10 uM after 2 hrs by spectrophotometry
T1 sequence (whole entry): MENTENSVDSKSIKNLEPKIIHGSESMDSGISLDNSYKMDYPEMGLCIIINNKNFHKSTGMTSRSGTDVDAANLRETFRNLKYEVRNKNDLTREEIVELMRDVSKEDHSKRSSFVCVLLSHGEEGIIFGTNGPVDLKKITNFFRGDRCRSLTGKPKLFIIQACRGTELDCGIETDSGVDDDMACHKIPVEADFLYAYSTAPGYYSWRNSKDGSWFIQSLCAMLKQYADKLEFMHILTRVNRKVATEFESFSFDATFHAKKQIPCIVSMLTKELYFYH

HT-29 [2] = experiment: Cytotoxicity against human HT-29 cells after 72 hrs by MTT assay; type: functional, cell-based; summary of the method: as §1
Tubulin (Homo sapiens) = Tubulin (Homo sapiens) (UniProt P68371+Q9H4B7+P0DPH7+P68366+Q13509+Q71U36+P04350+Q3ZCM7+P07437+P68363+Q9BQE3+Q6PEY2+Q13885+Q9BVA1+Q9BUF5); experiment: Inhibition of tubulin (unknown origin) at 10 uM measured for 20 mins by turbidity method; type: protein-complex assay
[3] = biological target: Receptor-type tyrosine-protein kinase FLT3 (Homo sapiens) (UniProt P36888); experiment: Inhibition of FLT3 (unknown origin) at 10 uM after 30 mins by HTRF method
Chain of Receptor-type tyrosine-protein kinase FLT3 (Homo sapiens) (P36888 whole entry): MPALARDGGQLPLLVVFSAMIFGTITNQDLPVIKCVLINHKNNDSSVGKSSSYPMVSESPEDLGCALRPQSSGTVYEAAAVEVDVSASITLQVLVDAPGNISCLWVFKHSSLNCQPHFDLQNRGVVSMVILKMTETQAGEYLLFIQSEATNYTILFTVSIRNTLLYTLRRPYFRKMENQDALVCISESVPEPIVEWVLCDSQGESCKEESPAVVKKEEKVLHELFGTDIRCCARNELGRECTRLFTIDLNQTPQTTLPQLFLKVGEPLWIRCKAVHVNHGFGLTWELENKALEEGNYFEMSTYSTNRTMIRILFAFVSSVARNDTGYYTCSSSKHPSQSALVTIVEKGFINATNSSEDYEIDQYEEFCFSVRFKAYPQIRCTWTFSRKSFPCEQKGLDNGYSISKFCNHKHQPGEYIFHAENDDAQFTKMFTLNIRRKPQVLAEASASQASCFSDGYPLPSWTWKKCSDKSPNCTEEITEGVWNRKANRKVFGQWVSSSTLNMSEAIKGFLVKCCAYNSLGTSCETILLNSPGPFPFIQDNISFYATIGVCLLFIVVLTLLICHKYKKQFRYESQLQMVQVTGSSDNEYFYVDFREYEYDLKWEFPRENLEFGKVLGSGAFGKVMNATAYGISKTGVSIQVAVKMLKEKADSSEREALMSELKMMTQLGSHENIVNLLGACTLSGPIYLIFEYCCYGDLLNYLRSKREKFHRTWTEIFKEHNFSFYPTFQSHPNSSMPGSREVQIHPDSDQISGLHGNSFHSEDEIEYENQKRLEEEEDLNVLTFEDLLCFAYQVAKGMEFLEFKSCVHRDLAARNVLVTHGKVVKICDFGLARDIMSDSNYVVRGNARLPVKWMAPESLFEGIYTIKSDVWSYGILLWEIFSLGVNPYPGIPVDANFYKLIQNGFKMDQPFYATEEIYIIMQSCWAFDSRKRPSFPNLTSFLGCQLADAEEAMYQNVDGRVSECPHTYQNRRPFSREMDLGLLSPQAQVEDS

[4] = biological target: Vascular endothelial growth factor receptor 2 (Homo sapiens) (UniProt P35968); experiment: Inhibition of KDR (unknown origin) at 10 uM after 30 mins by HTRF method
Chain of Vascular endothelial growth factor receptor 2 (Homo sapiens) (P35968 whole entry): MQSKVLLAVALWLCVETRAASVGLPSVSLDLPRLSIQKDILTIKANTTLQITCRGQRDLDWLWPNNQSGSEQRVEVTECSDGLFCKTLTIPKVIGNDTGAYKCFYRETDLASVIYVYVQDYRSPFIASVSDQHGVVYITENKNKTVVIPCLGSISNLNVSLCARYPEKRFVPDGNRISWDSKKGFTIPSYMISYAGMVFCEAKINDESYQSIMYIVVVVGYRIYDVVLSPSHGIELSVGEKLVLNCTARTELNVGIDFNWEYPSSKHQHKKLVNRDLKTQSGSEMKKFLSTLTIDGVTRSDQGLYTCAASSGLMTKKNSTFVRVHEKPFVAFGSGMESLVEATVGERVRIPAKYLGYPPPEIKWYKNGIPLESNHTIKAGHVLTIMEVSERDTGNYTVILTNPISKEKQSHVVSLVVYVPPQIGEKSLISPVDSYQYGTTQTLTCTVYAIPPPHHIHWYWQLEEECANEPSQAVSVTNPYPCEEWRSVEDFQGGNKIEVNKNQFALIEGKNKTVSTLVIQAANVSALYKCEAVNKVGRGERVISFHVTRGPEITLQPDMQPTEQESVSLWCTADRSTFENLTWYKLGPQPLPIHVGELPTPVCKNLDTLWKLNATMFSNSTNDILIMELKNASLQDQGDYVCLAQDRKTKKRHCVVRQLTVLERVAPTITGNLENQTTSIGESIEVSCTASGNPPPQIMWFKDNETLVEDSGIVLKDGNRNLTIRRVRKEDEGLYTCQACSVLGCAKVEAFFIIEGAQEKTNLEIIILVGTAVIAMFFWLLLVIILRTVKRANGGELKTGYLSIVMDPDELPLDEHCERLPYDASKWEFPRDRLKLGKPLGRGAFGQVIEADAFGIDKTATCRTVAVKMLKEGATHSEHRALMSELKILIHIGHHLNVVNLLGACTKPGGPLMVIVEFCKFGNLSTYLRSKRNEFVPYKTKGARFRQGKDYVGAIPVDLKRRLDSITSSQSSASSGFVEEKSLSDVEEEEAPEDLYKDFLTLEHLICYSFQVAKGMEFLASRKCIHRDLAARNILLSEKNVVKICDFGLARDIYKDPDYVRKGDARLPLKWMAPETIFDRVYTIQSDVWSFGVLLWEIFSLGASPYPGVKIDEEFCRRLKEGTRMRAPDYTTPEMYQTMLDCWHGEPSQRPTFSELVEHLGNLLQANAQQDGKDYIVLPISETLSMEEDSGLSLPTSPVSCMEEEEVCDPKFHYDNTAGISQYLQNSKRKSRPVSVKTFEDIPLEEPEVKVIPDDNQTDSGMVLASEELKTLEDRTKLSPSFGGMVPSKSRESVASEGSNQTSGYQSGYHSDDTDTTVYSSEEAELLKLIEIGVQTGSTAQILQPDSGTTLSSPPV

[5] = biological target: Platelet-derived growth factor receptor beta (Homo sapiens) (UniProt P09619); experiment: Inhibition of PDGFR-beta (unknown origin) at 10 uM after 30 mins by HTRF method
Chain of Platelet-derived growth factor receptor beta (Homo sapiens) (P09619 whole entry): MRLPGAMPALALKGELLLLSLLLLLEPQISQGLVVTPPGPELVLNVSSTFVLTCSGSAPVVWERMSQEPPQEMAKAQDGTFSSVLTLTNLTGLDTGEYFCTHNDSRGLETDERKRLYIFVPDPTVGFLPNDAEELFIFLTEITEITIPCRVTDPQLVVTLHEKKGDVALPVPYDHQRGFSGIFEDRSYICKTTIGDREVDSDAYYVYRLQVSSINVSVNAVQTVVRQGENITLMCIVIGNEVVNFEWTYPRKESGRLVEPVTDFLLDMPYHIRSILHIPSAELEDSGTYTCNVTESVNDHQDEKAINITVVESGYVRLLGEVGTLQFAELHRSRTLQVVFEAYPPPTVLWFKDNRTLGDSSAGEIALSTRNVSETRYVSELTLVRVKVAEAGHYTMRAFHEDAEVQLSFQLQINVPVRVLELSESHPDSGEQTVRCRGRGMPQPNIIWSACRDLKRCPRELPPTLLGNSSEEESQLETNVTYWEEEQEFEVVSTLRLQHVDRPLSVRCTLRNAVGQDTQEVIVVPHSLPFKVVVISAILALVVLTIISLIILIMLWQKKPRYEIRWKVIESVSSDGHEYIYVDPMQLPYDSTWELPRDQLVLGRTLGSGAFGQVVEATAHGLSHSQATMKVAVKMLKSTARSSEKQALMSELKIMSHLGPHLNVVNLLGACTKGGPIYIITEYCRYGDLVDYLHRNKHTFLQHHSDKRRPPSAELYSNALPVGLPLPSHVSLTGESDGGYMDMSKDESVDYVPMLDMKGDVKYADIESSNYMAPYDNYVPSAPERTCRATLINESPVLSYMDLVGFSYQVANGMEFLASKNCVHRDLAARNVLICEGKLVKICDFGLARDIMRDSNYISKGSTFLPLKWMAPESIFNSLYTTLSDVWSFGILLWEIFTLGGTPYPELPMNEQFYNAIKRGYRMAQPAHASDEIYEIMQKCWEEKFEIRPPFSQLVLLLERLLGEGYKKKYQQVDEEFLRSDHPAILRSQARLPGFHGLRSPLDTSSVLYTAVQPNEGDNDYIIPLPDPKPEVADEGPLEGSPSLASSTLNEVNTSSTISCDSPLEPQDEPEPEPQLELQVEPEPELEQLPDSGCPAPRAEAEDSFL

HT-29 [6] = experiment: Cell cycle arrest in human HT-29 cells assessed as accumulation at G0/G1 phase AT 10 uM after 48 hrs by propidium iodide staining-based assay (reference value: 54.11%); type: functional

| Activity (Caspase-3 (Homo sapiens)) [%] | inhibition (Tubulin (Homo sapiens)) [%] | inhibition [3] [%] | inhibition [4] [%] | inhibition [5] [%] | SMILES | IC50 [1] [nM] | IC50 (A549) [nM] | IC50 (MDA-MB-231) [nM] | IC50 (HT-29 [2]; Homo sapiens, HT-29, 72 h) [nM] | IC50 (HT-29 [2]; ht-29) | Activity (HT-29 [6]) [%] |
| --- | --- | --- | --- | --- | --- | --- | --- | --- | --- | --- | --- |
| 100 |  |  |  |  | C=CCc1cccc(/C=N/NC(=O)CN2CCN(Cc3ccccc3)CC2)c1O [PAC-1] | 1250 | 2510 | 3200 | 1020 |  |  |
|  |  |  |  |  | CCN(CC)Cc1ccc2nc(NC(=O)N/N=C/c3cn(Cc4ccc(C)cc4)c4ccccc34)sc2c1 | 320 | 1510 | 2010 |  |  |  |
|  |  |  |  |  | CCN(CC)Cc1ccc2nc(NC(=O)N/N=C3\C(=O)Nc4ccc(OC(F)(F)F)cc43)sc2c1 | 2110 | 1990 |  |  | 1900 nM and 5720 nM |  |
|  |  |  |  |  | CCN(CC)Cc1ccc2nc(NC(=O)N/N=C/c3cn(Cc4ccc(C(C)(C)C)cc4)c4ccccc34)sc2c1 | 1670 | 1710 | 2120 |  |  |  |
|  |  |  |  |  | CCN(CC)Cc1ccc2nc(NC(=O)N/N=C/c3cn(Cc4cccc(Cl)c4)c4ccccc34)sc2c1 | 220 | 2410 | 2050 |  |  |  |
|  |  |  |  |  | CC1CCN(Cc2ccc3nc(NC(=O)N/N=C/c4cn(Cc5ccccc5Cl)c5ccccc45)sc3c2)CC1 | 1080 | 3330 | 1360 |  | 1570 nM and 5890 nM |  |
|  |  |  |  |  | CC1CCN(Cc2ccc3nc(NC(=O)N/N=C4\C(=O)Nc5ccc(F)cc54)sc3c2)CC1 | 1430 | 3010 |  | 4100 | 5390 nM |  |
|  |  |  |  |  | CCN(CC)Cc1ccc2nc(NC(=O)N/N=C3\C(=O)Nc4ccc(F)cc43)sc2c1 | 1060 | 2010 |  |  | 1550 nM and 5810 nM |  |
|  |  |  |  |  | CC1CCN(Cc2ccc3nc(NC(=O)N/N=C/c4cn(Cc5ccccc5)c5ccccc45)sc3c2)CC1 | 1910 | 2340 | 2850 |  | 2050 nM and 5720 nM |  |
|  |  |  |  |  | CN(C)Cc1ccc2nc(NC(=O)N/N=C/c3c[nH]c4ccccc34)sc2c1 | 2550 | 3300 | 1190 | 9900 | 5000 nM |  |
|  |  |  |  |  | CN(C)Cc1ccc2nc(NC(=O)N/N=C/c3cn(Cc4ccc(C(C)(C)C)cc4)c4ccccc34)sc2c1 | 810 | 1850 | 2230 |  |  |  |
|  |  |  |  |  | O=Cc1cn(Cc2ccc(Cl)cc2)c2ccccc12 | 850 | 2480 | 26100 | 1710 |  |  |
|  |  |  |  |  | CCN(CC)Cc1ccc2nc(NC(=O)N/N=C/c3cn(Cc4ccccc4)c4ccccc34)sc2c1 | 450 | 3330 | 1470 |  |  |  |
|  |  |  |  |  | CC1CCN(Cc2ccc3nc(NC(=O)N/N=C/c4cn(Cc5ccc(Cl)cc5)c5ccccc45)sc3c2)CC1 | 400 | 2030 | 2850 |  | 750 nM and 6430 nM |  |
|  |  |  |  |  | CN(C)Cc1ccc2nc(NC(=O)N/N=C/c3cn(Cc4ccccc4)c4ccccc34)sc2c1 | 400 | 2900 | 1340 |  |  |  |
|  |  |  |  |  | CC1CCN(Cc2ccc3nc(NC(=O)N/N=C/c4cn(Cc5ccc(C(C)(C)C)cc5)c5ccccc45)sc3c2)CC1 | 3370 | 3710 | 3880 |  | 1500 nM and 5750 nM |  |
|  |  |  |  |  | Cc1ccc(Cn2cc(/C=N/NC(=O)Nc3nc4ccc(CN(C)C)cc4s3)c3ccccc32)cc1 | 200 | 1600 | 1220 |  |  |  |

| Activity (Caspase-3 (Homo sapiens)) [%] | inhibition (Tubulin (Homo sapiens)) [%] | inhibition [3] [%] | inhibition [4] [%] | inhibition [5] [%] | SMILES | IC50 [1] [nM] | IC50 (A549) [nM] | IC50 (MDA-MB-231) [nM] | IC50 (HT-29 [2]; Homo sapiens, HT-29, 72 h) [nM] | IC50 (HT-29 [2]; ht-29) | Activity (HT-29 [6]) [%] |
| --- | --- | --- | --- | --- | --- | --- | --- | --- | --- | --- | --- |
|  |  |  |  |  | CC1CCN(Cc2ccc3nc(NC(=O)N/N=C/c4cn(Cc5cccc(Cl)c5)c5ccccc45)sc3c2)CC1 | 280 | 2810 | 2110 |  | 730 nM and 6140 nM |  |
|  |  |  |  |  | CN(C)Cc1ccc2nc(NC(=O)N/N=C/c3cn(Cc4ccc(Cl)cc4Cl)c4ccccc34)sc2c1 | 950 | 2000 | 1410 |  |  |  |
|  |  |  |  |  | CN(C)Cc1ccc2nc(NC(=O)N/N=C3\C(=O)Nc4ccc(Cl)cc43)sc2c1 | 1170 | 3180 |  |  | 2570 nM and 5590 nM |  |
|  |  |  |  |  | Cc1ccc(Cn2cc(/C=N/NC(=O)Nc3nc4ccc(CN5CCC(C)CC5)cc4s3)c3ccccc32)cc1 | 410 | 2180 | 1140 |  | 1030 nM and 5940 nM |  |
|  |  |  |  |  | CC1CCN(Cc2ccc3nc(NC(=O)N/N=C/c4cn(Cc5ccc(Cl)cc5Cl)c5ccccc45)sc3c2)CC1 | 1660 | 3640 | 3140 |  | 2120 nM and 5620 nM |  |
|  |  |  |  |  | CCN(CC)Cc1ccc2nc(NC(=O)N/N=C/c3c[nH]c4ccccc34)sc2c1 | 3140 | 3300 | 1900 |  | 12100 nM and 4920 nM |  |
|  |  |  |  |  | CN(C)Cc1ccc2nc(NC(=O)N/N=C/c3cn(Cc4ccc(Cl)c(Cl)c4)c4ccccc34)sc2c1 | 1360 | 940 | 1000 |  |  |  |
|  |  |  |  |  | CCN(CC)Cc1ccc2nc(NC(=O)N/N=C/c3cn(Cc4ccccc4Cl)c4ccccc34)sc2c1 | 980 | 1390 | 900 |  |  |  |
|  |  |  |  |  | CN(C)Cc1ccc2nc(NC(=O)N/N=C/c3cn(Cc4ccccc4Cl)c4ccccc34)sc2c1 | 1600 | 1080 | 1180 |  |  |  |
|  |  |  |  |  | CCN(CC)Cc1ccc2nc(NC(=O)N/N=C/c3cn(Cc4ccc(Cl)c(Cl)c4)c4ccccc34)sc2c1 | 610 | 1470 | 4490 |  | 630 nM and 6200 nM |  |
|  |  |  |  |  | CCN(CC)Cc1ccc2nc(NC(=O)N/N=C/c3cn(Cc4ccc(Cl)cc4)c4ccccc34)sc2c1 | 370 | 2940 | 2570 |  |  |  |
| 48.8 | 18 |  |  |  | CN(C)Cc1ccc2nc(NC(=O)N/N=C/c3cn(Cc4cccc(Cl)c4)c4ccccc34)sc2c1 | 420 | 1240 | 1140 |  |  |  |
|  |  |  |  |  | CCN(CC)Cc1ccc2nc(NC(=O)N/N=C/c3cn(Cc4ccc(Cl)cc4Cl)c4ccccc34)sc2c1 | 1080 | 1900 | 3280 |  | 1040 nM and 6060 nM |  |
| 70.9 | 26 | 4.1 | 5.9 | 12.8 | CN(C)Cc1ccc2nc(NC(=O)N/N=C/c3cn(Cc4ccc(Cl)cc4)c4ccccc34)sc2c1 | 290 | 840 | 880 |  |  | 68.66 |
| 9.1 |  | 34.1 | 3.7 | 2.2 | CN(C)Cc1ccc2nc(NC(=O)N/N=C3\C(=O)Nc4ccc(F)cc43)sc2c1 | 1550 | 2310 |  |  | 970 nM and 6010 nM |  |
|  |  |  |  |  | CC1CCN(Cc2ccc3nc(NC(=O)N/N=C/c4c[nH]c5ccccc45)sc3c2)CC1 | 4130 | 3580 | 2460 |  | 15200 nM and 4820 nM |  |
